Bioassay records (PubChem BioAssay)
Only a selection was taken, and hits are over-represented in it overall.
T cruzi growth-1 – blocks T. cruzi growth in NIH3T3 culture; T. cruzi beta-gal in NIH3T3, GalScreen luminescence, 90 h; inhibition, % at 8.34 µM; 5.9% of 77,000 active; AID 624255;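 active = mean inhibition above about 93%, with at least 55% of replicates each passing it, limit read from the data, passing the limit was not always enough; inconclusive = only one of those two conditions holds; inactive = neither condition holds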
GASC1 inh – inhibitors of human demethylase GASC-1 KDM4C; Q9H3R0; GST-KDM4C 2-372, H3K9me3 peptide, LANCE TR-FRET; inhibition, % at 12.5 µM; 0.15% of 96,000 active;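 active = mean replicate inhibition above about 25%, with at least 55% of replicates also reaching it, limit read from the data, passing the limit was not always enough; inconclusive = only one of those two conditions met; inactive = neither condition met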
Target sequence (Q9H3R0 2-372 limits assumed): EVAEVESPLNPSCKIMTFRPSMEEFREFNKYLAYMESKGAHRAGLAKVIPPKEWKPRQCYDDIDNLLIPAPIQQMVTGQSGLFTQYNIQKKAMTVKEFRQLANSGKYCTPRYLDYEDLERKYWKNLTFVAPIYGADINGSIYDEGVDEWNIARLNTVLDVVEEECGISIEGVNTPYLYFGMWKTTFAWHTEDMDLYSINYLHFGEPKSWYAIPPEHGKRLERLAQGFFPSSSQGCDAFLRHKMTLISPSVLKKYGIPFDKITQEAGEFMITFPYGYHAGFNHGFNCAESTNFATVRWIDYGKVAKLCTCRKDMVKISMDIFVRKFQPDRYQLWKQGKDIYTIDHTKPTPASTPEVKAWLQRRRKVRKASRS
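System – N-terminal GST-fused human GASC-1 (KDM4C) fragment, residues 2-372 · Input – enzyme final amount 10 nM · Technique – LANCE TR-FRET, Eu antibody, ULight-streptavidin, EDTA, ex 340 nm, em 618/671 nm · Medium – HEPES buffer, pH 7.5, plus ascorbate · Incubation – enzyme reaction 30 min, then detection 60 min, both room temperature · Reagent – H3K9me3 peptide with Fe(II)/2OG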
IDH1 mut inh – inhibitors of human IDH1 R132H | inhibition, % at 10 µM | IDH1 R132H reductase, diaphorase/resazurin fluorescence, 60 min | O75874 | 0.18% of 70,000 active; in the data active = inhibition above about 34%; inconclusive = no clear call, values can overlap the other calls; inactive = below about 11%;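 note: 0% = DMSO and 100% = no enzyme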
Target sequence (O75874 whole entry R132H): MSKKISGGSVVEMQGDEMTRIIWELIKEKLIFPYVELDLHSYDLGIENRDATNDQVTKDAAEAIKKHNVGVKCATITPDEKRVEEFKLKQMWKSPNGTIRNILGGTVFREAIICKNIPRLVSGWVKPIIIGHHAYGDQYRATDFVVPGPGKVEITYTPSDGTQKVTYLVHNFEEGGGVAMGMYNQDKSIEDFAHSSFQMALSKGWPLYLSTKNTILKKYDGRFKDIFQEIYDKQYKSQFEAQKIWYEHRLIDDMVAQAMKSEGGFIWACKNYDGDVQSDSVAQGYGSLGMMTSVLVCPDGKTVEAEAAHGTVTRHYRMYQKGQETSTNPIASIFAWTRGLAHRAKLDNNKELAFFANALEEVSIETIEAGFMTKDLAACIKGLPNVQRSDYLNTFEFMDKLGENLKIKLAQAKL
T cruzi growth-2 – blocks T. cruzi growth in NIH3T3 host cells; shares compounds with T cruzi growth-1; T. cruzi beta-gal in NIH3T3, GalScreen luminescence, 90 h; inhibition, % at 8.35 µM; 72% of 5,600 active; AID 651739;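 active = mean replicate inhibition above about 95% and at least 55% of replicates individually reaching it, limit read from the data; inconclusive = only one of the two criteria is met; inactive = neither criterion is met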
T cruzi growth-3 – blocks T. cruzi growth in NIH3T3 host cells; shares compounds with T cruzi growth-1; T. cruzi beta-gal in NIH3T3, GalScreen luminescence, 90 h; inhibition, % at 2.09 µM; 21% of 5,600 active;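 active = mean inhibition above about 95%, with at least 55% of replicates also reaching it, limit read from the data; inconclusive = meets just one of the two conditions; inactive = meets neither condition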;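 note: plate controls were neutral control median for no effect and positive control median for full effect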
3T3 cytotox – NIH/3T3 (mouse) viability loss. cytotoxicity (signal decrease), % at 8.35 µM. shares compounds with T cruzi growth-1. 14% of 5,600 active. NIH/3T3 viability, CellTiter-Glo ATP luminescence, 90 h;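 active = mean signal decrease across replicates above about 35% based on untreated-well scatter, with enough replicates individually passing, limit read from the data; inconclusive = no rule stated though some were filed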;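 note: 0% = median of neutral control wells and 100% = median of positive control wells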
NIH3T3 tox 2 – cytotoxicity in mouse NIH/3T3 fibroblasts; shares compounds with T cruzi growth-1; NIH/3T3 viability, CellTiter-Glo ATP luminescence, 90 h; inhibition, % at 24.9 µM; 56% of 5,600 active; AID 651744;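 active = mean loss of cell viability signal at or above a set limit, and enough replicates individually reaching it; inconclusive = meets only the mean limit or only the replicate share; inactive = meets neither condition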;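 note: 0% = median of neutral control wells and 100% = median of positive control wells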
Active calls of the source: *; u = inconclusive; x = no result given.

SMILES	T cruzi growth-1	GASC1 inh	IDH1 mut inh	T cruzi growth-2	T cruzi growth-3	3T3 cytotox	NIH3T3 tox 2
CC(C)NC(=O)N1CCCCN2[C@@H](CO)[C@H](c3ccc(C#CC4CC4)cc3)[C@@H]2C1	u	-0.2	x	94.4	35.8	-10.7	22.3
C[C@@H]1CCCCO[C@@H](CN(C)C(=O)Nc2ccc3c(c2)OCO3)[C@@H](C)CN([C@@H](C)CO)C(=O)c2cc(NC(=O)CCCN(C)C)ccc2O1	x	1.3	-1.4	x	x	x	x
COc1ccc(-c2ccc([C@@H]3[C@@H](CO)N4CCCCN(C(=O)c5ccc(F)cc5)C[C@H]34)cc2)cc1	122.8*	-1.2	x	u	18.2	-5.4	56.9*
CCC(=O)N1CCCCN2[C@H](CO)[C@H](c3ccc(-c4cccnc4)cc3)[C@H]2C1	114.0*	0.5	x	37.3	24.4	-3.3	9.3
C[C@H](CO)N1C[C@H](C)[C@H](CN(C)C(=O)Nc2ccccc2)Oc2ncc(C#Cc3cccc(F)c3)cc2C1=O	35.3	-0.2	-1.5	x	x	x	x
C[C@H](O)C#Cc1ccc([C@H]2[C@H](CO)N3CCCCN(C(=O)c4cccc(F)c4)C[C@@H]23)cc1	100.0*	0.5	x	67.0	42.3	18.5	64.5*
COc1ccccc1-c1ccc2c(c1)O[C@@H](CN(C)S(=O)(=O)c1ccccc1)[C@@H](C)CN([C@H](C)CO)S2(=O)=O	89.7*	x	x	105.1*	58.2	59.8*	48.9*
COc1ccccc1-c1ccc([C@@H]2[C@H](CO)N3CCCCN(C(=O)NC4CCCC4)C[C@@H]23)cc1	54.0	0.3	x	x	x	x	x
Cc1ccc(N(C(C)C(=O)Nc2ccc(Cl)c(C(F)(F)F)c2)S(C)(=O)=O)cc1 (centres undefined)	x	x	-0.3	x	x	x	x
O=C(CSc1nc2ccccc2[nH]1)Nc1cccc(C(F)(F)F)c1	x	x	-0.4	x	x	x	x
COC(=O)c1cc(OC)c(OC)cc1NC(=S)N1CCC(C(N)=O)(N2CCCCC2)CC1	x	x	0.4	x	x	x	x
C[C@H]1CN([C@@H](C)CO)S(=O)(=O)c2ccc(C3=CCCCC3)cc2O[C@H]1CN(C)Cc1cncnc1	77.8	1.9	x	x	x	x	x
CCCC#Cc1ccc2c(c1)O[C@H](CN(C)Cc1ccncc1)[C@H](C)CN([C@@H](C)CO)S2(=O)=O	118.1*	-2.6	17.4	89.9	65.4	u	41.0*
CN1c2ccc(-c3ccccc3F)cc2[C@H]2[C@H](CCN2C(=O)Nc2ccc(F)cc2)[C@H]1CO	u	-0.6	x	111.1*	93.6	-14.8	45.4*
O=C(Nc1ccc(S(=O)(=O)Nc2ccccc2Oc2ccc(Cl)cc2Cl)cc1)C1CC1	x	x	0.0	x	x	x	x
C[C@@H]1CN([C@H](C)CO)C(=O)c2cc(NC(=O)NC3CCCCC3)ccc2O[C@@H]1CN(C)Cc1ccc(-c2ccccc2)cc1	48.3	-2.3	2.8	x	x	x	x
CC12CCC(C(=O)NCCN3CCOCC3)(OC1=O)C2(C)C (centres undefined)	x	x	0.1	x	x	x	x
Cc1ccc(-c2cc(C(F)F)n3ncc(C(=O)NCc4cn(C)nc4C)c3n2)cc1	x	x	0.4	x	x	x	x
O=C(c1ccc(F)cc1)N1CCCCN2[C@H](CO)[C@@H](c3ccc(-c4ccc(F)cc4)cc3)[C@H]2C1	111.0*	x	x	104.1*	67.9	36.9*	103.2*
CN(C)CCNc1nc2c(c(=O)n(C)c(=O)n2C)n1Cc1ccccc1F	x	x	0.5	x	x	x	x
Cc1ccc(S(=O)(=O)Nc2ccc3c(c2)CC(=O)N([C@H](C)CO)C[C@H](C)[C@H](CN(C)Cc2ccc4c(c2)OCO4)O3)cc1	51.2	-0.9	0.4	x	x	x	x
O=C(Nc1cccc(F)c1)N1CCCCN2[C@H](C1)[C@H](c1ccc(-c3ccncc3)cc1)[C@@H]2CO	76.4	-0.9	x	x	x	x	x
C=C(C)Cn1c(SCc2nc3ccccc3[nH]2)nc2sc3c(c2c1=O)CCC3	x	x	0.2	x	x	x	x
C[C@H](CO)N1C[C@H](C)[C@@H](CN(C)Cc2ccc(-c3ccccc3)cc2)Oc2ccc(NC(=O)CCN3CCOCC3)cc2CC1=O	99.3*	-0.2	1.2	113.5*	54.2	13.3	104.6*
CCc1cnc(N2[C@H](C#N)[C@@H](c3ccc(-c4cccc(F)c4)cc3)[C@H]2CO)s1	108.8*	1.1	x	110.3*	80.9	26.7	37.2
SMILES	T cruzi growth-1	GASC1 inh	IDH1 mut inh	T cruzi growth-2	T cruzi growth-3	3T3 cytotox	NIH3T3 tox 2
O=C(NC[C@@H]1N[C@@H](CO)[C@@H]1c1ccc(C2=CCCC2)cc1)c1ccccc1	112.5*	-2.6	x	107.9*	81.5	38.6*	107.1*
C[C@@H]1CN([C@H](C)CO)C(=O)c2cc(NS(=O)(=O)c3ccc(Cl)cc3)ccc2O[C@@H](C)CCCCO[C@H]1CN(C)S(=O)(=O)c1ccccc1	x	1.9	1.6	x	x	x	x
COc1ccc(S(=O)(=O)N(C)C[C@@H]2Oc3cc(-c4ccccc4OC)ccc3S(=O)(=O)N([C@H](C)CO)C[C@H]2C)cc1	127.0*	-1.6	0.0	102.2*	51.2	5.8	57.9*
CC(C)C#Cc1ccc2c(c1)O[C@H](CN(C)CC1CCOCC1)[C@@H](C)CN([C@@H](C)CO)S2(=O)=O	102.5*	-0.9	-0.3	97.8*	93.1	18.0	104.6*
Cc1ccc(S(=O)(=O)N2CC[C@@H]3[C@H]2c2cc(C#Cc4ccccc4F)ccc2N[C@@H]3CO)cc1	u	0.7	x	112.8*	110.4*	23.7	u
Cc1ccccc1S(=O)(=O)N1CC[C@@H]2[C@H]1c1cc(-c3cccc(F)c3)ccc1N(C)[C@H]2CO	46.0	-1.1	x	x	x	x	x
COc1cccc(S(=O)(=O)N(C)C[C@@H]2Oc3cc(Br)ccc3S(=O)(=O)N([C@@H](C)CO)C[C@@H]2C)c1	x	-2.4	x	x	x	x	x
O=C(C[C@H]1CC[C@@H]2[C@H](COC[C@H](O)CN2Cc2cc(F)ccc2F)O1)N[C@@H]1CCN(Cc2ccccc2)C1	129.8*	0.3	x	67.0	7.5	-18.4	-5.2
COc1ccc(NS(=O)(=O)c2ccccc2)cc1CN1C(=O)c2ccccc2C1=O	x	x	-0.4	x	x	x	x
CCOC(=O)C1CCCCN1Cc1ccco1 (centres undefined)	x	x	0.0	x	x	x	x
C[C@@H]1O[C@@H](O[C@@H]2C=C(CO)[C@H]3[C@H](O[C@@H]4O[C@H](CO)[C@@H](O)[C@H](O)[C@H]4O)OC=C[C@H]32)[C@H](O)[C@H](O)[C@H]1OC(=O)/C=C/c1ccccc1	x	x	0.4	x	x	x	x
O=S(=O)(c1ccccc1)N1C[C@H]2[C@@H](c3ccccc31)[C@H](CO)N2Cc1ccc2c(c1)OCO2	u	2.1	x	93.3	41.9	-5.3	3.1
Nc1cc(N)nc(SCc2n[nH]c(=S)n2-c2ccccc2)n1	x	x	-0.2	x	x	x	x
O=C(COc1ccc(F)cc1)Nc1cc(Cl)ccc1C(=O)O	x	x	-2.2	x	x	x	x
COc1ccc(-c2ccc([C@H]3[C@H]4CN(C(=O)c5ccc(F)cc5)CCCCN4[C@H]3CO)cc2)cc1	76.3	-2.0	x	x	x	x	x
COc1ccc(OC)c(NC(=O)CSc2nnc(-c3ccccc3)n2-c2ccccc2)c1	x	x	0.3	x	x	x	x
CCCn1c(NCCCO)nc2ccccc21	x	x	0.2	x	x	x	x
CC(=O)N(C)C[C@H]1Oc2cc(-c3ccc(F)cc3)ccc2S(=O)(=O)N([C@@H](C)CO)C[C@@H]1C	8.3	-1.4	-1.2	x	x	x	x
